The values below come from ChEMBL document CHEMBL1926570, “Ultrasound mediated catalyst free synthesis of 6H-1-benzopyrano[4,3-b]quinolin-6-ones leading to novel quinoline derivatives: their evaluation as potential anti-cancer agents” (Bioorg Med Chem, 2012).

As usually defined, the IC50 is the point on the concentration scale where inhibition reaches its midpoint. Low readings indicate inhibition by little substance, high ones a need for much substance. Usually inhibition stands for the drop in the measured response relative to a control, in per cent. High values mean a strong effect, low ones a weak effect.

Structures are written as SMILES. A value given as a limit tells only on which side of the number the result lay.

One assay deals with IMR-32. Kind of assay: Cytotoxicity against human IMR32 cells after 24 hrs by MTT assay. The following applies: IMR-32, 24 h. The class given is functional, cell-based. The gist of the method:
(§1)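 Cells obtained from National Center for Cell Sciences, Pune, and grown in RPMI-1640 with 10% heat-inactivated FBS, penicillin/streptomycin and 2 mM glutamine at 37 °C, 5% CO₂. Seeded at 5 × 10³ cells/well and treated with or without compound at 1 and 10 for 24 h. MTT (5 mg/ml in PBS) was added for 2 h at 37 °C, then DMSO, and absorbance read at 570 nm. Triplicate wells per point; IC50 is 50% growth inhibition relative to untreated cells.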
For orientation: Tetrazolium assays rely on reduction of a dye to a coloured formazan, in cell work by metabolically active cells.

Another assay has as its system MDA-MB-231. The assay can be described thus: Cytotoxicity against human MDA-MB-231 cells after 24 hrs by MTT assay. The class given is functional, cell-based. The following applies: MDA-MB-231, 24 h. An outline of the steps:
as §1

Another assay concerns COLO 205. The assay can be described thus: Cytotoxicity against human COLO205 cells after 24 hrs by MTT assay. The following applies: COLO 205, 24 h. The class given is functional, cell-based. An outline of the steps: as §1
A further assay relates to K562. The assay can be described thus: Cytotoxicity against human K562 cells after 24 hrs by MTT assay. The class given is functional, cell-based. The following applies: K562, 24 h. The gist of the method:
as §1

Assay [1] concerns the target T1, NAD-dependent protein deacetylase sirtuin-1 (Homo sapiens) (UniProt Q96EB6).
T1 sequence (whole entry): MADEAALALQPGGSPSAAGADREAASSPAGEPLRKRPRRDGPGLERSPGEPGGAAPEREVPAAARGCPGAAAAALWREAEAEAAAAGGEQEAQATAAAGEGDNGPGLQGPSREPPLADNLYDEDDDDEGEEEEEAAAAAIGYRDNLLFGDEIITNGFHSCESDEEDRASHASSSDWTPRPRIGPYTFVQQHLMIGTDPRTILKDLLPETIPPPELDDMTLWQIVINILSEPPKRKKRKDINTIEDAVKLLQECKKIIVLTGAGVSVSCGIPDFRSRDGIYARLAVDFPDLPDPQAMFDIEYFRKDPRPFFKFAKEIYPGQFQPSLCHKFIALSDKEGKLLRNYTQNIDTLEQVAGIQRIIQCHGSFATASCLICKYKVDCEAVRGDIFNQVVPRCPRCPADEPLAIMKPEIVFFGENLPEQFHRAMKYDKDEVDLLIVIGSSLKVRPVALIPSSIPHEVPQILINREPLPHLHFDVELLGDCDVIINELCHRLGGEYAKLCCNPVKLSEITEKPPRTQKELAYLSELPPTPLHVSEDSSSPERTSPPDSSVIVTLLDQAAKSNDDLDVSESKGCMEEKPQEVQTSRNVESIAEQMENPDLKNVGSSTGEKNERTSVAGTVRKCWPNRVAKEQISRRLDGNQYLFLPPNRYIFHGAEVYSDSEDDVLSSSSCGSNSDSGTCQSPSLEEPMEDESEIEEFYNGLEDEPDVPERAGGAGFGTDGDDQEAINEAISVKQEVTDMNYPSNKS
The assay can be described thus: Inhibition of human N-terminally hexa-his-tagged SIRT1 expressed in Escherichia coli BL21 (DE3) at 10 uM after 15 mins by […]. An outline of the steps: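 Commercial SIRT1 fluorescence kit using bacterially purified human Sirt1, fluorophore-labelled substrate peptide (25) and NAD⁺ (25), with or without compound at 10, for 15 min at 37 °C. Stop solution was then added for 45 min at room temperature. Fluorescence read at Ex 360/Em 450 nm. The no-enzyme blank and the compound autofluorescence (no-enzyme) control were subtracted.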
(In general: In fluorescence polarisation assays a small probe gives low polarisation when free and higher when bound to something large.)

As to `O=c1oc2ccccc2c2nc3ccc(F)cc3cc12`, the IC50 in the assay with IMR-32 stood at 43 µM; in the assay with MDA-MB-231 it was 11 µM; in the assay on COLO 205, 17 µM; in the assay with K562 it was 37 µM.

Regarding `COc1ccc2nc3c(cc2c1)c(=O)oc1ccccc13`, the IC50 stood at 36 µM in the assay on IMR-32, 9 µM with MDA-MB-231, 41 µM in the assay on COLO 205 and 39 µM in the assay on K562.

Turning to `COc1ccc2c(c1)[nH]c1c(C)nccc12` [HARMINE], the IC50 in the assay on IMR-32 stood at 68 µM; in the assay on MDA-MB-231 it was 54 µM; in the assay on COLO 205, 46 µM; in the assay with K562, 45 µM.

As to `O=c1oc2ccccc2c2nc3ccc(Cl)cc3cc12`, the IC50 amounted to 46 µM with IMR-32, 14 µM in the assay on MDA-MB-231, 16 µM in the assay on COLO 205 and 32 µM in the assay with K562.

As for `O=c1oc2ccccc2c2nc3cc(Br)ccc3cc12`, the IC50 stood at 23 µM in the assay on IMR-32, 19 µM with MDA-MB-231, 38 µM with COLO 205 and 23 µM in the assay on K562.

In the case of `O=c1oc2ccccc2c2nc3ccccc3cc12`, the IC50 worked out at 28 µM in the assay with IMR-32, 12 µM in the assay with MDA-MB-231, 18 µM in the assay with COLO 205 and 43 µM in the assay on K562.

With `O=c1oc2ccccc2c2nc3cc(F)c(F)cc3cc12`, the IC50 in the assay with IMR-32 came to 25 µM; in the assay with MDA-MB-231 it was 8 µM; in the assay on COLO 205 it was 11 µM; in the assay with K562 it was 41 µM.

As to `Cc1ccc2nc(-c3ccccc3O)c(CO)cc2c1`, the concentration for half-maximal inhibition (IC50) in the assay with IMR-32 was above 100 µM; in the assay on MDA-MB-231, above 100 µM; in the assay with COLO 205 it was above 100 µM; in the assay with K562, 12 µM.

For the compound `O=c1oc2ccccc2c2nc3c(F)c(F)ccc3cc12`, the IC50 in the assay on IMR-32 came to 36 µM; with MDA-MB-231 it was 23 µM; in the assay with COLO 205, 29 µM; in the assay on K562 it was 28 µM. Moreover, the inhibition in assay [1] stood at 48%.

On to `O=c1oc2ccccc2c2nc3cc(F)ccc3cc12`, for which the IC50 stood at 41 µM in the assay on IMR-32, 29 µM with MDA-MB-231, 21 µM with COLO 205 and 35 µM with K562.

Regarding `NCc1cc2ccccc2nc1-c1ccccc1O`, the half-maximal inhibitory concentration (IC50) in the assay with IMR-32 came to 46 µM; with MDA-MB-231 it was 19 µM; with COLO 205, 32 µM; in the assay with K562, 23 µM. In assay [1], this compound yielded an inhibition of 59%.

Consider `NS(=O)(=O)c1cc(C(=O)O)cc([N+](=O)[O-])c1NCc1cc2ccccc2nc1-c1ccccc1O`, for which the IC50 came out at 18 µM in the assay on IMR-32, 8 µM in the assay with MDA-MB-231, 19 µM in the assay on COLO 205 and 10 µM in the assay on K562. In addition, in assay [1], the inhibition was 61%.

Take `Cc1ccc2nc3c(cc2c1)c(=O)oc1ccccc13`: the half-inhibitory concentration (IC50) in the assay on IMR-32 amounted to 33 µM; with MDA-MB-231, 12 µM; in the assay on COLO 205, 29 µM; in the assay with K562 it was 23 µM.

For the compound `COc1cccc2cc3c(=O)oc4ccccc4c3nc12`, the concentration for half-maximal inhibition (IC50) in the assay on IMR-32 stood at 46 µM; with MDA-MB-231 it was 16 µM; in the assay on COLO 205, 24 µM; with K562, 35 µM.

On to `CS(=O)(=O)N(Cc1cn(Cc2cc3ccccc3nc2-c2ccccc2O)nn1)c1ccccc1I`, for which the half-maximal inhibitory concentration (IC50) was determined as 38 µM in the assay with IMR-32, 8 µM with MDA-MB-231, 12 µM with COLO 205 and 13 µM in the assay on K562. This compound had an inhibition in assay [1] of 62%.

Consider `OCc1cc2cc(F)c(F)cc2nc1-c1ccccc1O`, for which the IC50 in the assay with IMR-32 is 63 µM; with MDA-MB-231, above 100 µM; in the assay on COLO 205, above 100 µM; with K562, 12 µM. The compound further had an inhibition in assay [1] of 48%.

Consider `OCc1cc2cc(Cl)ccc2nc1-c1ccccc1O`, for which the IC50 with IMR-32 is 65 µM; in the assay with MDA-MB-231, above 100 µM; with COLO 205, 24 µM; with K562, 11 µM.

Take `[N-]=[N+]=NCc1cc2ccccc2nc1-c1ccccc1O`: the IC50 in the assay on IMR-32 worked out at 24 µM; in the assay with MDA-MB-231, 12 µM; in the assay on COLO 205, 19 µM; with K562, 11 µM. Also, in assay [1], the inhibition was 53%.

Turning to `OCc1cc2ccccc2nc1-c1ccccc1O`, the IC50 in the assay on IMR-32 is above 100 µM; in the assay with MDA-MB-231, above 100 µM; with COLO 205, 40 µM; in the assay with K562 it was 74 µM.
